Screening data as filed in PubChem.
Most compounds without a hit are left out; they make up all but 2.8% or so of the library.
p47phox inh: p47phox/p22phox peptide binding inhibitors, primary screen, biochemical, uHTS, NADPH oxidase regulatory subunit | Neutrophil cytosol factor 1 (Homo sapiens), P14598 | fluorescence polarization, 2 h | inhibition, % at 24.7 µM | 0.53% of 220,000 active;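 further: 0% = p47phox with labelled peptide and 100% = labelled peptide alone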
Target sequence (P14598 whole entry, looked up): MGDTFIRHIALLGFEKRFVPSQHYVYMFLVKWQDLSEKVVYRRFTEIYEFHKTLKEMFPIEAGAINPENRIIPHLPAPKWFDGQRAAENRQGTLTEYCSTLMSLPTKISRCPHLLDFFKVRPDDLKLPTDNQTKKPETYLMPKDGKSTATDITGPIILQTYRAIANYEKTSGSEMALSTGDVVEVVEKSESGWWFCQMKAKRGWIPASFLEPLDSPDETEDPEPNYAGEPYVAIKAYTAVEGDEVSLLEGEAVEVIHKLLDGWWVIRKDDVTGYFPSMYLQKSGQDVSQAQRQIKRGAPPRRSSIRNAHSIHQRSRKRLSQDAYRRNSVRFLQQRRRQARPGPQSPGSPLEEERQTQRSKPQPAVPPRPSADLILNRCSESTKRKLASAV
14-3-3 Bad PPI: inhibitors of 14-3-3 zeta/Bad binding, primary screen, biochemical, TR-FRET, bovine 14-3-3 zeta; 14-3-3 protein zeta/delta (Bos taurus), P63103; TR-FRET 14-3-3zeta/Dy647-pBad peptide displacement, 1 h; inhibition, % at 21.7 µM; 0.71% of 220,000 active;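 active means inhibition above about 70%, limit read from the data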;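 further: 0% = full 14-3-3 plus peptide FRET controls and 100% = background without 14-3-3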
RBBP9 inhibitor: human RBBP9 inhibitors, primary screen, biochemical, fluorescence polarization, FP-Rh probe, HTS | recombinant RBBP9 | inhibition, % at 7.94 µM | 0.2% of 220,000 active;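 active means inhibition above the campaign mean of all tested compounds plus 3 SD, cut at about 14% in these data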;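 further: plate controls were DMSO wells with RBBP9 for no effect and wells lacking RBBP9 protein for full effect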
Target sequence (O75884 whole entry, looked up): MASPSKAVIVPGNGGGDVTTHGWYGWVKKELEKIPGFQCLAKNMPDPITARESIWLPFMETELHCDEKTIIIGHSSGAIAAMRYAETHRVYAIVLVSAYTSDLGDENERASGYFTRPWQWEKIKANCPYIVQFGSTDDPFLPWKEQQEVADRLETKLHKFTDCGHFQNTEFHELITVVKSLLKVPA
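Assay system: recombinant human RBBP9; Reagent: Serine-hydrolase probe FP-Rh, 375 nM pre-mixing; Doses: 7.94 µM single dose, 0.794% DMSO; Incubation: 30 min then 45 min, 25 °C; Detection: fluorescence polarization (mP), excitation 525 nm, emission 598 nm; Evaluation: percent inhibition from mP, scaled between DMSO and no-protein wells.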
eIF4E 4G PPI: eIF4E–eIF4G protein interaction inhibitors, primary screen, biochemical, uHTS, TR-FRET, eIF4GI fragment; AID 782, 2007; Eukaryotic translation initiation factor 4E (Mus musculus) + Eukaryotic translation …; inhibition, % at 21.7 µM; 0.37% of 220,000 active; TR-FRET eIF4E-eIF4GI(517-606) binding, 2 h;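 further: 0% = full FRET control wells and 100% = background wells lacking eIF4GI fragment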
Wee1 stabilizer: Wee1 degradation inhibitors, primary screen, cell-based, HeLa, Wee1K328M-luciferase, luminescence; Wee1-like protein kinase (Homo sapiens), P30291; HeLa Luc-Wee1K328M stability; 100% = proteasome inhibitor MG132 effect; reporter increase, % at 5 µM; 1.2% of 220,000 active;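 active means activation above the mean of all tested compounds plus 3 SD, set per screening run, cut at about 8.8% in these data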;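 further: cells exposed to compound for 20 h before luminescence read; 0% = DMSO alone and 100% = MG132 at 30 µM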
* hit, by the source's call; . = not tested or not shown; [ ] = another dose, or the depositor's remark.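 How the source made its calls, unless noted: active means inhibition above about 30% (limit read from the data); inactive means the rest.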

SMILES | p47phox inh | 14-3-3 Bad PPI | RBBP9 inhibitor | eIF4E 4G PPI | Wee1 stabilizer
O=C1Nc2ccc(Cl)cc2/C1=C/C1CC=CCC1 (stereo unspecified) | 1 | -2 | -1 | 4 | 1
CCCCC(=O)N(c1ccc(C)c(C)c1)C1C=CS(=O)(=O)C1 (stereo unspecified) | 3 | 93* | -3 | 8 | -1
COc1ccc(C(=O)N2CCOC2CNC(=O)C(=O)NCc2ccc3c(c2)OCO3)cc1 (stereo unspecified) | . | 0 | -2 | 0 | 4
COCCCNCCOc1ccc(C(C)(C)c2ccccc2)cc1 | -10 | -3 | 1 | 11 | 9.7*
O=C(CCc1ccc(S(=O)(=O)NCc2ccccc2)cc1)NCC1CCCO1 (stereo unspecified) | -7 | -13 | -6 | 16 | 1
CN(CC(=O)Nn1cnnc1)S(=O)(=O)c1ccc(Br)cc1 | -20 | -5 | -4 | 8 | 1
COC(=O)c1nnn(CC(=O)NC(=O)Nc2ccccc2)c1C(=O)OC | -33 | -5 | -6 | 6 | 7
CC(C)CC(=O)N(c1ccc(F)cc1)C1C=CS(=O)(=O)C1 (stereo unspecified) | -2 | 9 | -6 | -6 | 3
COc1ccccc1NC(=O)C1=C(C)NC(SCC(=O)Nc2ccc(C(=O)O)cc2)=C(C#N)C1c1cccs1 (stereo unspecified) | -6 | -1 | -11 | -3 | 6
Cc1c(C(=O)N(C)C)sc(NC(=O)c2cccc([N+](=O)[O-])c2)c1C#N | -3 | 0 | -1 | 2 | 10*
c1ccc(-c2cc(-c3ccc(N4CCOCC4)cc3)nc3ccccc23)cc1 | -14 | 3 | -1 | 15 | -1
O=C1C2C3C=CC(C3)C2C(=O)N1CCCO (stereo unspecified) | -14 | -1 | 1 | 0 | -1
Cc1n[nH]c(=S)n(NC(=O)CC(=O)Nn2c(=S)[nH]nc(C)c2=O)c1=O | -3 | -20 | -9 | -8 | -4
Cc1[nH]nc(SCC(=O)N2CCOCC2)c1[N+](=O)[O-] | -12 | -2 | 2 | -4 | -2
C=CCNCCCCOc1c(Cl)cc(C)cc1Br | 2 | 27 | 3 | -1 | 0
CN(C)c1ccc(C(=S)NC2CCCCC2)cc1 | 18 | -5 | -3 | -1 | 10*
Cc1ccc(-n2nnc3c(=O)n(CC(=O)NCc4ccccc4)cnc32)cc1 | -4 | 1 | -7 | 3 | 15*
Cc1ccc(S(=O)(=O)N2CCN(CC(=O)N/N=C\C(Cl)=C\c3ccccc3)CC2)cc1 | -5 | -3 | -7 | -2 | 4
COc1ccc(C(=O)Nc2cc(OC)c(NC(=O)c3ccco3)cc2OC)cc1 | 63* | -13 | -6 | -5 | -1
O=C(c1ccco1)N1CCN(Cc2nc(Cc3ccccc3)no2)CC1 | 131* | 4 | -1 | 4 | 5
CCOC(=O)C1C(=O)CC(=O)CC1CC(C)SCC (stereo unspecified) | 79* | 4 | -1 | -4 | 0
CC(=O)Nc1ccc(N=Cc2nc(-c3ccc(C)cc3)oc2O)cc1 | -33 | 69 | -7 | -5 | 2
CCC(NC(=O)Nc1ccc(O)cc1)(C(F)(F)F)C(F)(F)F | 0 | 11 | 24* | -2 | 1
COC(=O)c1ccccc1NC(=O)COc1ccccc1 | -13 | -1 | 1 | -9 | 13*
O=C(OCc1nnc(-c2ccccc2)o1)C1CC(=O)N(Cc2ccco2)C1 (stereo unspecified) | 10 | 6 | -12 | 1 | -2
SMILES | p47phox inh | 14-3-3 Bad PPI | RBBP9 inhibitor | eIF4E 4G PPI | Wee1 stabilizer
CC(C)NC(=O)c1cc2cc([N+](=O)[O-])ccc2s1 | -7 | 13 | -4 | 6 | -1
O=c1c(O)cccc2cc(O)c(O)c(O)c12 | -25 | 94* | 1 | 61* | -1
COc1cc(NCCCCCCCN)c2ncccc2c1 | 34* | 10 | 2 | 1 | -4
O=C(O/N=C(\c1ccccc1)c1ccncc1)c1ccccc1Cl | 0 | 6 | -8 | 2 | 9.6*
O=C(CSc1nnc(SCc2cccc3ccccc23)s1)N=Nc1c(O)[nH]c2ccccc12 | 32* | 49 | -7 | 6 | 0
CCC1=[N+](C)CCn2c(C)ccc21 | -7 | 77*[fluorescence artefact?] | 3 | 2 | -3
COc1cc(NC(=S)NCCCN2CCOCC2)cc(OC)c1 | 4 | -5 | 4 | 2 | 9.6*
Oc1ccc(/C=N/NC(=S)Nc2cccnc2)cc1O | 8 | 84*[fluorescence artefact?] | -11 | -1 | 2
COCCNC(=O)/C(C#N)=C/c1ccc(OC(=O)c2cccs2)c(OC)c1 | 113* | 1 | -4 | -3 | 1
CN(CC(=O)NCc1ccc(Cl)cc1)S(=O)(=O)c1cccc2cccnc12 | -10 | 1 | -6 | 0 | 1
Cc1ccc(S(=O)(=O)N(C)CC(=O)N2CCN(C(=O)c3ccco3)CC2)cc1 | -1 | 2 | -4 | 5 | 1
C/C(=N\N=C(N)N)c1cccc(Cl)c1 | -6 | -12 | 0 | -1 | -4
O=C(O)/C=C/c1ccc2noc(-c3ccccc3)c2c1 | 5 | -2 | -4 | -5 | 26*
CCOC(=O)c1ccc2c(c1)nc(SCC(=O)c1cc3ccccc3o1)n2CC | -118 | -6 | -9 | 40* | -2
CN1CCN(CCCNC(=O)c2ccc(/C=C3\Sc4ccccc4N(Cc4ccccc4F)C3=O)cc2)CC1 | 86* | 86* | -9 | 31* | 5
O=C(N/N=C/c1ccncc1)c1cc([N+](=O)[O-])cc([N+](=O)[O-])c1O | 1 | 89* | -1 | 13 | -3
Nc1cc(Cl)ccc1Oc1ccc(Cl)cc1 | -10 | 80* | 3 | 7 | 0
COc1cc(/C=C(\C#N)c2nc(-c3cc4ccccc4oc3=O)cs2)ccc1O | 7 | 62 | 3 | 23 | 3
Cc1ccc(-c2onc3ccc(C=O)cc23)cc1 | -22 | 10 | -6 | 7 | -1
COc1cccc(NC(=O)C(NCC2CCCCC2)c2ccccc2)c1 (stereo unspecified) | -3 | 84*[fluorescence artefact?] | 2 | 2 | -2
Cc1ccccc1NC(=O)OCc1cccnc1Oc1ccc(Cl)cc1 | 3 | -8 | -4 | -2 | -1
O=C1CCN(C(=S)NCc2ccccc2)CC1 | -10 | -11 | -2 | 2 | -1
Cc1oc(-c2ccc(Cl)cc2)[n+]([O-])c1C | 9 | 84* | -5 | 2 | -2
FC(F)(F)c1cc(-c2cccs2)nc2cc(-c3cccs3)nn12 | -1 | 5 | -6 | -5 | 3
Cc1cc(C(=O)CSc2cccc[n+]2[O-])c(C)n1-c1ccccc1 | -11 | -11 | -4 | -3 | 1
